In the library only some 4.1% were active in any assay of this set; here they are far more common.
KCNQ1 inh: inhibitors of human KCNQ1 potassium channel. 310,000 tested, 1.3% active. B-score at 10 µM. CHO-K1 KCNQ1, FluxOR thallium flux fluorescence; active compounds read high;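 active = compounds whose thallium flux B-score, printed positive for inhibition, exceeds three library SD while starting fluorescence stays within three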;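 note: channel opened by potassium depolarization with thallium stimulus after 20 min compound exposure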
Cl transport mod: KCC2 (human) Cl- transport modulation | Q9H2X9 | KCC2 cells, thallium flux FluoZin-2 fluorescence | B-score of Tl+ flux slope (higher = more flux/activation; lower = inhibition) at 10 µM | 190,000 tested, 2.2% active | AID 1456;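 active = thallium flux slope and its plate-corrected score both differing from the plate sample mean at a set confidence after two filtering rounds, in either direction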;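 note: slope of fluorescence scaled to starting intensity during 10 to 20 s after thallium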
KCNK9 inh: human KCNK9 channel inhibition | B-score at 10 µM | Q9NPC2 | HEK293 KCNK9, FluxOR thallium flux fluorescence; active compounds read low | 310,000 tested, 1.2% active | AID 488922;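 active = ratio B-score over 3 SD below the library mean, with starting fluorescence within 5 SD of its mean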;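 note: negative B-score means less thallium flux so channel inhibition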
KCNQ1 pot: potentiators or activators of human KCNQ1 potassium channel. P51787. B-score at 10 µM. CHO-K1 KCNQ1, thallium flux FluxOR fluorescence; active compounds read high. 310,000 tested, 0.35% active;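 active = fluorescence ratio B-score, a plate-corrected score, at least three library SD, with initial intensity B-score within 5 SD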
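Assay system: CHO-K1 cells stably expressing KCNQ1; Medium: assay buffer with matched DMSO; Also added: K+/Tl+ depolarizing stimulus; Dosing: single dose; Timing: dye 90 min, compound 20 min, room temperature; Measured by: kinetic FluxOR thallium fluorescence, 10-s 1-Hz baseline, 110-s post-stimulus read; Read-out: peak-minus-minimum fluorescence over initial fluorescence, negative-control normalized, B-scored.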
KCNK3 block: human KCNK3 channel inhibition, primary screen | B-score at 10 µM | AID 602410 | CHO-KCNK3 thallium flux, FluxOR fluorescence; active compounds read low | 340,000 tested, 0.84% active | O14649;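 active = B-score under library mean minus 4 SD, starting fluorescence ratio at most library mean plus 5 SD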;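 note: more negative B-score means stronger inhibition of thallium flux through KCNK3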
hERG protect: hERG (human) protection from proarrhythmic block | Q12809 | CHO-hERG, FluxOR thallium flux, dofetilide IC70 present | activation (rescue from dofetilide block), less the hit threshold, % at 10 µM | 310,000 tested, 0.51% active | AID 1511;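 active = activation above the mean of controls blocked by dofetilide plus 5 SD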;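 note: thallium influx through hERG after potassium depolarization seen as dye fluorescence rise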
Target sequence (Q12809 whole entry, looked up): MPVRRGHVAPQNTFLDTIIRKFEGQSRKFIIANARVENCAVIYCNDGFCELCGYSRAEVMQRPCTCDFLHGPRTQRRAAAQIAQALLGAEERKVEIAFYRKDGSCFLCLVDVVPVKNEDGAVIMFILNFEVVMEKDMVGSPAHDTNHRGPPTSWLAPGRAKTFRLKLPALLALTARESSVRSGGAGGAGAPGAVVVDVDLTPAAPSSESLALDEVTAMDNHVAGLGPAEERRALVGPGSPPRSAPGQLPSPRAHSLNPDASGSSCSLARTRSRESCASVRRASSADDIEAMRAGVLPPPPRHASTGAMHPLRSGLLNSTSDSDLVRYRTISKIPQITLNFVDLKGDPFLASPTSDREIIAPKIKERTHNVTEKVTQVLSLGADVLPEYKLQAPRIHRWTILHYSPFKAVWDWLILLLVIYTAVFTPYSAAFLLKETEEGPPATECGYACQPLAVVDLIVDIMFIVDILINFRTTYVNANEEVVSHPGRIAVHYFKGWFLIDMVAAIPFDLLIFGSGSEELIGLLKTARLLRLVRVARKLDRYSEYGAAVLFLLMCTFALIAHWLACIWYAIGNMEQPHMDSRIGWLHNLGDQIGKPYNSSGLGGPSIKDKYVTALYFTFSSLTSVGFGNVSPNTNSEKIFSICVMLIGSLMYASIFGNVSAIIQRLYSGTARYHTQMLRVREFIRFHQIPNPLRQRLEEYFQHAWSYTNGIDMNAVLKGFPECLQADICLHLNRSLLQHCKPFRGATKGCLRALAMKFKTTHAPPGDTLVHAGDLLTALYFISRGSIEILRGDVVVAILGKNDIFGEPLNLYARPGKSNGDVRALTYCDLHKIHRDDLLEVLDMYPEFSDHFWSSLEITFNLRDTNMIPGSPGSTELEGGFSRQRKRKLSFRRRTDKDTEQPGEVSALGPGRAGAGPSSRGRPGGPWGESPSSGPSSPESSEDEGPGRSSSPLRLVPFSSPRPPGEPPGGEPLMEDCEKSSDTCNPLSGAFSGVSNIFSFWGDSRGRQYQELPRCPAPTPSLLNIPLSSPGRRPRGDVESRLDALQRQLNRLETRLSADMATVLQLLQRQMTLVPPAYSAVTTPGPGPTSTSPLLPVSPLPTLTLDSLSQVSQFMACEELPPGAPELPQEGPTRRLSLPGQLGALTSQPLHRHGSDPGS
KCC2 secondary: KCC2 (human) modulation, secondary assay. shares compounds with Cl transport mod. HEK293-KCC2, thallium flux, FluoZin2 fluorescence; active compounds read high. normalised thallium flux (F/F0 slope) at 10 µM. 3,700 tested, 15% active. AID 1713;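 active = thallium flux slope above the same plate's solvent-only control mean plus 3 SD; inconclusive = the two replicate wells disagree; inactive = no significant difference from solvent-only control wells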
KCC2 bumet counter: bumetanide-insensitive thallium flux in KCC2 cells with ouabain, counter-screen; HEK293-KCC2 + bumetanide/ouabain, thallium flux FluoZin2; active compounds read high; normalized thallium flux at 10 µM; shares compounds with Cl transport mod; AID 1714; 3,700 tested, 49% active;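 active = thallium entry rate above the same plate's blocked-transporter control wells by more than 3 SD; inconclusive = the two repeat wells disagree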;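 note: raw slope of fluorescence over initial fluorescence between 10 and 20 s after thallium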
KCC2 secondary2: KCC2 (human) modulation, second secondary assay | shares compounds with Cl transport mod | HEK293-KCC2, thallium flux FluoZin2 fluorescence; actives lie on both sides; F/F0 rise rate, 10–20 s post-thallium | normalized thallium flux at 10 µM | 3,700 tested, 23% active;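 active = thallium flux slope more than 3 SD above or below the plate's solvent-only control mean, mostly below; inconclusive = the two repeat wells disagreed; inactive = no significant shift from solvent-only controls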;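 note: raw slope with 0.1% DMSO as baseline and bumetanide as block control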
HEK293 Tl flux: acts in parental HEK cells, KCC2 counter-screen; shares compounds with Cl transport mod; HEK293 parental cells, thallium flux FluoZin2, ouabain; baseline-ratio fluorescence slope, 10–20 s after thallium; thallium flux rate (normalised fluorescence) at 10 µM; 3,700 tested, 46% active; AID 1716;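 active = thallium flux rate significantly above the same plate's solvent-only control wells, beyond their mean plus 3 SD; inconclusive = the two replicate wells gave conflicting results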
KCC2 ouabain: confirmation of human KCC2 modulators with ouabain; HEK293-KCC2, thallium flux FluoZin2 fluorescence; bidirectional: low = inhibitor, high = activator; raw Tl+ flux slope (below DMSO = inhibition, above = activation) at 10 µM; 3,700 tested, 48% active; AID 1717; shares compounds with Cl transport mod;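 active = thallium flux slope beyond 3 SD from same-plate DMSO control mean in most replicates, usually higher, sometimes lower; inconclusive = repeat tests gave conflicting results; inactive = no significant difference from controls in most replicates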;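 note: slope of initial-normalized fluorescence between seconds 10 and 20 after thallium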
HEK293 Tl flux2: counter-screen for KCC2 modulators: effect in parental HEK293 cells; shares compounds with Cl transport mod; thallium flux FluoZin-2 fluorescence slope; thallium flux slope at 10 µM; 3,700 tested, 33% active; AID 1718;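 active = thallium flux slope above the same plate's solvent-control mean plus 3 SD in both duplicate wells; inconclusive = duplicate wells that disagreed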;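 note: run without ouabain in cells lacking the KCC2 cotransporter; slope of fluorescence scaled to its starting value between 10 and 20 s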
Starred values were filed as active, the others as inactive; i = inactive; u = inconclusive; x = not tested or not shown.

SMILES	KCNQ1 inh	Cl transport mod	KCNK9 inh	KCNQ1 pot	KCNK3 block	hERG protect	KCC2 secondary	KCC2 bumet counter	KCC2 secondary2	HEK293 Tl flux	KCC2 ouabain	HEK293 Tl flux2
NS(=O)(=O)c1ccc(Cl)cc1[N+](=O)[O-]	i	0.93	i	i	i	-1	x	x	x	x	x	x
CCOc1ccc(-n2c(C)nc3cc(C(=O)NCCN4CCOCC4)ccc32)cc1	i	-0.45	i	i	i	-9	x	x	x	x	x	x
COc1ccc(CC(=O)OCC(=O)N2CCCc3ccccc32)cc1OC	i	x	i	i	i	-10	x	x	x	x	x	x
Cc1ccc(CNc2ncc(-c3ccc4c(c3)OCO4)n2C)cc1	i	x	i	i	i	-28	x	x	x	x	x	x
CCOC(=O)c1cc(C(=O)NN)c(C)nc1C	i	0.81	i	i	i	-8	x	x	x	x	x	x
O=C1CSC(c2ccccc2)N1Cc1ccccc1 (stereo not given)	i	x	i	i	i	-6	x	x	x	x	x	x
CC(C)(C)c1ccc2c(c1)C(=O)c1ccccc1C2=O	i	0.02	i	i	i	-5	x	x	x	x	x	x
Cc1oc(-c2ccc(Cl)cc2)nc1CS(=O)CC(=O)NCc1cccs1 (stereo not given)	i	-3.6*	i	i	i	-7	0.0065	0.0064	0.028	0.0069	0.017	0.0097
S=c1[nH]nc(-c2ccc(Cl)cc2Cl)n1Cc1ccccc1	i	9*	i	i	i	-3	0.0059	0.039*	u	0.021*	0.034*	0.023*
Cc1ccccc1C(=O)NC(=S)Nc1ccccc1[N+](=O)[O-]	i	14*	i	i	i	-3	0.0073	0.013*	0.028	0.011*	0.021	0.011
CC(Sc1ccc(Cl)cc1)C(=O)Nc1ccc2c(c1)OCO2 (stereo not given)	i	0.069	i	i	i	-7	x	x	x	x	x	x
Cc1ccc(NCC2(N=Cc3ccccc3)OC(CO)C(O)C2O)cc1 (stereo not given)	x	x	x	x	i	x	x	x	x	x	x	x
Cc1cc(C)n2c(Br)c(CSc3nc4ccccc4s3)nc2n1	i	-3.7*	i	i	i	-11	0.0069	0.0051	0.027*	0.0061*	0.016*	0.0096
CC1CCC/C(=N\NC(=S)Nc2ccccc2)C1 (stereo not given)	i	15*	i	i	i	-4	0.014*	0.049*	0.033	0.018*	0.035*	0.012*
CCOC(=O)c1ccc2nc(Nc3nc4ccc(F)cc4s3)sc2c1	i	1.4	i	i	i	-5	x	x	x	x	x	x
CCN(C(=O)COC(=O)COc1ccccc1Cl)c1c(N)n(Cc2ccccc2)c(=O)[nH]c1=O	x	x	x	x	i	x	x	x	x	x	x	x
Oc1ccccc1/C=N/NC(=S)NC1CC2CC1C1C=CCC21 (stereo not given)	i	15*	i	i	i	-11	0.01	0.014*	0.032	0.013*	0.032*	u
CCOc1ccc(S(=O)(=O)NCCC(=O)NCCc2ccc(OCC)c(OCC)c2)cc1	i	x	i	i	i	-13	x	x	x	x	x	x
S=c1[nH]nc(COc2ccccc2)n1/N=C/c1ccc(Br)s1	i	51*	i	i	i	-13	u	0.077*	0.034	0.022*	0.027*	0.026*
CCCCn1c(N)c(N(CCOC)C(=O)CCN2C(=O)C3CC=CCC3C2=O)c(=O)[nH]c1=O (stereo not given)	x	x	x	x	i	x	x	x	x	x	x	x
CCOC(=O)CN(C(=O)CSc1nnnn1C)c1ccccc1	x	x	x	x	i	x	x	x	x	x	x	x
CCOc1ccc(-c2nc(-c3cccs3)c(CC(=O)O)s2)cc1OC	i	-3.1*	i	i	i	-11	0.017	0.0058*	0.029	0.0072	0.015	0.01
CC(/C=N/n1c(COc2ccccc2)n[nH]c1=S)=C\c1ccco1	i	121*	i	i	i	-5	0.015*	0.17*	0.034	0.055*	0.046*	0.014*
Cc1nc(C(=O)NNC(=O)c2cccc(Cl)c2)c(C(F)(F)F)o1	i	11*	i	i	i	-7	0.013*	0.019*	0.033	u	0.023	0.011*
CCC(=O)Nc1ccccc1N1CCN(c2ccc(F)cc2)CC1	i	x	i	i	i	-7	x	x	x	x	x	x
SMILES	KCNQ1 inh	Cl transport mod	KCNK9 inh	KCNQ1 pot	KCNK3 block	hERG protect	KCC2 secondary	KCC2 bumet counter	KCC2 secondary2	HEK293 Tl flux	KCC2 ouabain	HEK293 Tl flux2
CCOC(=O)Cc1csc(NC(=O)c2cc(C)cc(C)c2)n1	i	0.91	i	i	i	-12	x	x	x	x	x	x
CCCCn1cnc2c(SCc3ccc(Br)cc3)nc(N)nc21	x	x	x	x	i	x	x	x	x	x	x	x
CCN(CC)c1ccc(NC(=S)NC(=O)c2ccco2)cc1	i	69*	i	35*	i	53*	0.043*	0.17*	u	u	0.12*	u
Cc1ccnc(NC(=S)NC(=O)c2ccco2)c1	i	7.5*	i	i	i	-3	0.015*	0.057*	0.033	0.02*	0.046*	0.013*
CC(C)CN(C(=O)COC(=O)c1cc2ccccc2cc1O)c1c(N)n(Cc2ccccc2)c(=O)[nH]c1=O	x	x	x	x	i	x	x	x	x	x	x	x
O=C1/C(=C/C=C/c2ccco2)SC(=S)N1NS(=O)(=O)c1ccccc1	x	6.8*	x	x	i	x	0.0067	0.014*	0.032	0.017*	u	0.018*
COc1ccc(-n2cnnc2SCC(=O)Nc2cc(S(=O)(=O)N3CCCCC3)ccc2C)cc1	i	-4.4*	i	i	i	-10	0.009	0.0057	0.026*	0.0043	0.014*	0.011
CCCCCCCCCCCC1=C(O)C(=O)C=C(O)C1=O	i	x	i	i	i	-6	x	x	x	x	x	x

Screening results as filed in PubChem.
